Experimental data: ChEMBL document CHEMBL1687898, “Structure-activity relationships in glycosylated 2-phenyl-indoles, 2-phenyl-benzo[b]thiophenes and 2-phenyl-benzo[b]furans as DNA binding and potential antitumor agents” (Bioorg Med Chem, 2011)

Assays:
[1] = system: HT-29; assay: Cytotoxicity against human HT-29 cells by MTS assay; assay type: functional, cell-based
Summary of the method: (§1)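 Cells kept in DMEM high glucose with 10% FBS and 2 mM L-glutamine, 37 °C, 5% CO2, and seeded at 1 × 10⁴ cells/well. After 24 h, switched to serum-free DMEM-F12 with albumin, transferrin and insulin, with or without compound. Incubated 3 days at 37 °C in triplicate to quintuplicate wells. MTS added for 2–2.5 h and read at 490 nm. Viability given as % of media-only control. IC50 from Boltzmann nonlinear regression.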

[2] = system: HepG2; assay: Cytotoxicity against human HepG2 cells by MTS assay; assay type: functional, cell-based; summary of the method: as §1
[3] = system: HT-29; assay: Cytotoxicity against human HT-29 cells assessed as cell viability at 25 uM by MTS assay; assay type: functional; conditions: read-out: Activity; summary of the method: as §1
[4] = system: Nucleic Acid; assay: Displacement of ethidium bromide from herring sperm DNA assessed as remaining ethidium bromide at 50 uM by FID assay; assay type: nucleic-acid assay; conditions: Clupeidae
Summary of the method: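 Single-point FID. Read EtBr (5 µM) in BPE buffer (pH 7.0), exc 520 nm, em 540–700 nm, then read again with sheared herring sperm DNA added; the intensity difference is 100%. Compound added from 10 mM DMSO stock to a final 50 µM, equilibrated ~3 min, rescanned until steady. % EtBr remaining is the mean of triplicates.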

[5] = system: HepG2; assay: Cytotoxicity against human HepG2 cells assessed as cell viability at 25 uM by MTS assay; assay type: functional; conditions: read-out: Activity; summary of the method: as §1
[6] = system: MCF7; assay: Cytotoxicity against human MCF7 cells assessed as cell viability at 25 uM by MTS assay; assay type: functional; conditions: read-out: Activity; summary of the method: as §1
[7] = system: HT-29; assay: Cytotoxicity against human HT-29 cells assessed as cell viability at 100 uM by MTS assay; assay type: functional; conditions: read-out: Activity
[8] = system: HepG2; assay: Cytotoxicity against human HepG2 cells assessed as cell viability at 100 uM by MTS assay; assay type: functional; conditions: read-out: Activity
[9] = system: MCF7; assay: Cytotoxicity against human MCF7 cells assessed as cell viability at 100 uM by MTS assay; assay type: functional; conditions: read-out: Activity
[10] = system: Nucleic Acid; assay: Displacement of ethidium bromide from herring sperm DNA assessed as remaining ethidium bromide at 100 uM by FID assay; assay type: nucleic-acid assay; conditions: Clupeidae
[11] = system: MCF7; assay: Cytotoxicity against human MCF7 cells by MTS assay; assay type: functional, cell-based; summary of the method: as §1
[12] = system: Nucleic Acid; assay: Displacement of ethidium bromide from herring sperm DNA assessed as compound concentration required to 50% fluorescence loss of EtBr by FID assay; assay type: nucleic-acid assay; conditions: Clupeidae
Summary of the method: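 Multiple-point FID in the same system: 0.2 µL aliquots of 10 mM DMSO stock added stepwise, fluorescence read after each addition, until 50% loss of EtBr fluorescence. Apparent binding constant K_Ligand = K_EtBr × [EtBr]/[Ligand]50%.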

[13] = system: Nucleic Acid; assay: Displacement of ethidium bromide from herring sperm DNA assessed as remaining ethidium bromide at 20 uM by FID assay; assay type: nucleic-acid assay; conditions: Clupeidae

SMILES	IC50 [1] [µM]	IC50 [2] [µM]	viability at 25 µM [3] [%]	Activity [4] [%]	viability at 25 µM [5] [%]	viability at 25 µM [6] [%]	viability at 100 µM [7] [%]	viability at 100 µM [8] [%]	viability at 100 µM [9] [%]	Activity [10] [%]	IC50 [11] [µM]	Activity [12] [µM]	Activity [13] [%]
C[C@@H]1O[C@H](OCC#Cc2c(-c3ccccc3)oc3ccccc23)CC[C@H]1O	12.4	22.3	7	103	6	29							
OCCCc1c(-c2ccccc2)oc2ccccc12			76		91	94	< 1	< 1	16				
C[C@@H]1O[C@@H](OCC#Cc2c(-c3ccccc3)sc3ccccc23)CC[C@@H]1OC(=O)c1ccccc1			81		99	100							
C[C@@H]1O[C@@H](OCCCc2c(-c3ccccc3)oc3ccccc23)CC[C@@H]1N	6.9	7.7	< 1		< 1	< 1				43.5	13.8		
C[C@@H]1O[C@@H](OCC#Cc2c(-c3ccccc3)sc3ccccc23)CC[C@@H]1OC=O	12.6	19.8	2		17	59							
Cc1ccc(S(=O)(=O)n2c(-c3ccccc3)c(C#CCO[C@@H]3CC[C@@H](O)[C@H](C)O3)c3ccccc32)cc1		18.6	24	109	5	33							
C[C@@H]1O[C@@H](OCC#Cc2c(-c3ccccc3)sc3ccccc23)CC[C@H]1OC=O	7.7	17.4			< 1	37							
C[C@@H]1O[C@H](OCC#Cc2c(-c3ccccc3)sc3ccccc23)CC[C@@H]1N	4.6	4.9	< 1	26.6	< 1	< 1					7.7	45	
C[C@@H]1O[C@@H](OCCCc2c(-c3ccccc3)oc3ccccc23)CC[C@H]1O	16.9		25		62	65							
C[C@@H]1O[C@@H](OCC#Cc2c(-c3ccccc3)sc3ccccc23)CC[C@H]1O	11.1	16.4	6	103	25	51							
C[C@@H]1O[C@@H](OCC#Cc2c(-c3ccccc3)oc3ccccc23)CC[C@H]1O	13.1	15.3	3	96.7	< 1	38							
C[C@@H]1O[C@@H](OCCCc2c(-c3ccccc3)sc3ccccc23)CC[C@H]1O	15.3		19		84	68							
OCCCc1c(-c2ccccc2)sc2ccccc12	16.3		< 1		87	79	< 1	< 1	< 1				
CC(=O)O[C@@H]1CC[C@H](OCC#Cc2c(-c3ccccc3)sc3ccccc23)O[C@H]1C	7.2	12.3	< 1		< 1	27							
Cc1ccc(S(=O)(=O)n2c(-c3ccccc3)c(C#CCO[C@@H]3CC[C@H](N)[C@H](C)O3)c3ccccc32)cc1	5.3	5	< 1	19.8	< 1	< 1					5.3	55	> 100
C[C@@H]1O[C@H](OCC#Cc2c(-c3ccccc3)sc3ccccc23)CC[C@H]1O	12.8	13.6	2	99.9	7	23							
C[C@@H]1O[C@H](OCC#Cc2c(-c3ccccc3)oc3ccccc23)CC[C@@H]1N	5.4	6.7	< 1	26.9	< 1	< 1					8.3	55	> 100
Cc1ccc(S(=O)(=O)n2c(-c3ccccc3)c(C#CCO[C@H]3CC[C@H](N)[C@H](C)O3)c3ccccc32)cc1				38.6									
Cc1ccc(S(=O)(=O)n2c(-c3ccccc3)c(C#CCO[C@H]3CC[C@@H](O)[C@H](C)O3)c3ccccc32)cc1			54	111	27	40							
CC(=O)O[C@@H]1CC[C@H](OCCCc2c(-c3ccccc3)oc3ccccc23)O[C@H]1C	17.8		19		42	53							
C[C@@H]1O[C@@H](OCC#Cc2c(-c3ccccc3)oc3ccccc23)CC[C@@H]1N				68.5						68.5			
C[C@@H]1O[C@@H](OCC#Cc2c(-c3ccccc3)sc3ccccc23)CC[C@@H]1O	13.4	15.6	10		10	56							
CC(=O)O[C@@H]1CC[C@H](OCC#Cc2c(-c3ccccc3)oc3ccccc23)O[C@H]1C	11.8	19.2	8		5	24							
CC(=O)O[C@@H]1CC[C@@H](OCC#Cc2c(-c3ccccc3)oc3ccccc23)O[C@H]1C	10.7	20.9	9		15	78							
CC(=O)O[C@@H]1CC[C@@H](OCC#Cc2c(-c3ccccc3)sc3ccccc23)O[C@H]1C	10	15.7	< 1		8	40							
C[C@@H]1O[C@@H](OCC#Cc2c(-c3ccccc3)sc3ccccc23)CC[C@H]1N	5.3	4.7	< 1		< 1	< 1					6.6		
C[C@@H]1O[C@@H](OCC#Cc2c(-c3ccccc3)sc3ccccc23)CC[C@@H]1N				79.9						79.9			
C[C@@H]1O[C@@H](OCCCc2c(-c3ccccc3)sc3ccccc23)CC[C@@H]1N	8.2	7.5	< 1		< 1	< 1				51.9	11.8		
CC(=O)O[C@@H]1CC[C@H](OCCCc2c(-c3ccccc3)sc3ccccc23)O[C@H]1C	10.2		9		72	47							
